Active and inactive are the calls of the source. The rule behind the calls is not given here.
What was measured:
[1] = species: Cavia porcellus; test: (§1) Percent contraction of the guinea pig gall bladder uM; assay type: functional; design: concentration or dose not given beside the values
In short: (§2)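 Isolated guinea pig gallbladder incubated with ligand at 37 °C, 30 µM for 30 min or 1 µM for 60 min. Contraction expressed as percent of the contraction induced by 1 µM CCK-8.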

[2] = molecular target: T1, Gastrin/cholecystokinin type B receptor (Homo sapiens, UniProt P32239); test: Concentration required to displace [125I]Bolton-Hunter CCK-8 from human Cholecystokinin type B receptor expressed in CHO-K1 cells; assay type: cell-based
T1 sequence (P32239 whole entry): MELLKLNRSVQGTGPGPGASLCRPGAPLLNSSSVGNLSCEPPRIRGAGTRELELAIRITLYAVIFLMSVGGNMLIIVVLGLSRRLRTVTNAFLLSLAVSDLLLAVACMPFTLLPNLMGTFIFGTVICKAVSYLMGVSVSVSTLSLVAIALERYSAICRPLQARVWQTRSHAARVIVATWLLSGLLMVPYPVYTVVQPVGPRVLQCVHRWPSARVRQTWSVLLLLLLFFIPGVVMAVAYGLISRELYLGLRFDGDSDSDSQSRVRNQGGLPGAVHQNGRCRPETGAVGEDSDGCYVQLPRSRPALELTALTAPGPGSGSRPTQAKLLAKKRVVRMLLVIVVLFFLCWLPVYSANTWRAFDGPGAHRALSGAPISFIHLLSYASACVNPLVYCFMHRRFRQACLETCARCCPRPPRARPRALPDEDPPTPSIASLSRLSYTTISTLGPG

[3] = molecular target: T2, Cholecystokinin receptor type A (Homo sapiens, UniProt P32238); test: Concentration required to displace [125I]Bolton-Hunter CCK-8 from human Cholecystokinin type A receptor stably expressed in CHO-K1 cells; assay type: cell-based
T2 sequence (P32238 whole entry): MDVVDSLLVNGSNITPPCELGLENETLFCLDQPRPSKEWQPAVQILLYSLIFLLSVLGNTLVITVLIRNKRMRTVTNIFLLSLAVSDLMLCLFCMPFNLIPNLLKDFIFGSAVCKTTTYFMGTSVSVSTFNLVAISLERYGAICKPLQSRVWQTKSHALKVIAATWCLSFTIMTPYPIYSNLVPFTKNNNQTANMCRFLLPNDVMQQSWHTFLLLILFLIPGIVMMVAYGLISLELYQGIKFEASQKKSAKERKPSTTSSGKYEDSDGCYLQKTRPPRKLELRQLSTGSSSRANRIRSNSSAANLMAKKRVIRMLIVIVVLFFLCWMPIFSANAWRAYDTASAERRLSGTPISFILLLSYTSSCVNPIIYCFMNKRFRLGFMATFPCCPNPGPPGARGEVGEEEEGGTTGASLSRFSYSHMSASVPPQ

[4] = species: Cavia porcellus; test: Antagonist affinity (pKB) against contraction of guinea pig gall bladder measured at a dose 30 uM; assay type: functional
[5] = species: Cavia porcellus; test: Guinea pig gall bladder contraction by the compound at concentration 1 uM in the absence of MK329; assay type: functional; in short: as §2
[6] = species: Cavia porcellus; test: Guinea pig gall bladder contraction by the compound at concentration 1 uM in the presence of MK329; assay type: functional
[7] = species: Cavia porcellus; test: as §1; assay type: functional; in short: as §2
[8] = species: Cavia porcellus; test: Percentage reversal of isolated guinea pig gall bladder contraction by the compound; assay type: functional
In short: (§3)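 Isolated guinea pig gallbladder contraction induced by test ligand (30 µM screen), then reversed with MK-329 at 1 µM to confirm a CCK-A receptor-mediated response.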

[9] = species: Rattus norvegicus; test: Anorectic potency in rats conditioned to a palatable liquid diet and fasted for 2 hours; assay type: functional
[10] = test system: Rattus norvegicus; test: Maximal response of the rat to anorectic potency 30 min after intraperitoneal administration (1 uM/Kg); assay type: functional
[11] = species: Cavia porcellus; test: Percent contraction of the guinea pig gall bladder uM; Inactive; assay type: functional; in short: as §2
[12] = species: Cavia porcellus; test: Guinea pig gall bladder contraction by the compound at concentration 30 uM in the absence of MK329; assay type: functional; in short: as §2
[13] = species: Cavia porcellus; test: Guinea pig gall bladder contraction by the compound at concentration 30 uM in the presence of MK329; assay type: functional; in short: as §3
[14] = test system: Rattus norvegicus; test: Maximal response of the rat to anorectic potency 30 min after intraperitoneal administration (0.5 uM/Kg); assay type: functional

Question: `CCN(C(=O)CN1C(=O)C(NC(=O)Nc2ccccc2)C(=O)N(c2ccccc2)c2ccccc21)c1ccccc1` (configuration not stated) was tested. Which Activity [1] did it give?
Answer: 66%

Question: How did the Activity [1] turn out when `N#CCCN(C(=O)CN1C(=O)C(NC(=O)Nc2ccccc2)C(=O)N(c2ccccc2)c2ccccc21)c1ccccc1` (configuration not stated) was run?
Answer: 32%

Question: What does the source list for `CC(C)N(C(=O)CN1C(=O)C(NC(=O)Nc2ccccc2)C(=O)N(c2ccccc2)c2ccccc21)c1ccc(C(=O)O)cc1` (configuration not stated)?
Answer: IC50 [2]: 39.8 nM; IC50 [3]: 2510 nM; Activity [1]: 10%; pKB [4]: 6.14

Question: How did the Activity [1] turn out when `CC(C)N(Cc1ccccc1)C(=O)CN1C(=O)C(NC(=O)Nc2ccccc2)C(=O)N(c2ccccc2)c2ccccc21` (configuration not stated) was run?
Answer: 34%

Question: Which Activity [1] does the source give for `CCCN(C(=O)CN1C(=O)C(NC(=O)Nc2ccccc2)C(=O)N(c2ccccc2)c2ccccc21)c1ccccc1` (configuration not stated) here?
Answer: 50%

Question: Which IC50 [2] does the source give for `CC(C)N(C(=O)CN1C(=O)C(NC(=O)Nc2ccccc2)C(=O)N(c2ccccc2)c2ccccc21)c1ccc(N2CCOCC2)cc1` (configuration not stated) here?
Answer: 158 nM

Question: And the GPGB tension [5]?
Answer: 1.88 g

Question: And the GPGB tension [6]?
Answer: 0.43 g

Question: What about the Activity [7] of the same molecule?
Answer: 74%

Question: And the Reversal [8]?
Answer: 123%

Question: What about the ED50 [9] of the same molecule?
Answer: 0.2 µmol/kg

Question: And the Max response [10]?
Answer: 26%

Question: How did the Activity [1] turn out when `CC(C)N(C(=O)CN1C(=O)C(NC(=O)Nc2ccccc2)C(=O)N(c2ccccc2)c2ccccc21)C(C)C` (configuration not stated) was run?
Answer: 21%

Question: Which IC50 [2] does the source give for `CC(C)N(C(=O)CN1C(=O)C(NC(=O)Nc2ccccc2)C(=O)N(c2ccccc2)c2ccccc21)c1ccc(N(C)C)cc1.O=C(O)C(F)(F)F` (configuration not stated) here?
Answer: 251 nM

Question: What about the IC50 [3] of the same molecule?
Answer: 63.1 nM

Question: What about the GPGB tension [5] of the same molecule?
Answer: 2.55 g

Question: And the GPGB tension [6]?
Answer: 0.01 g

Question: And the Activity [7]?
Answer: 46%

Question: And the Activity [1]?
Answer: 75%

Question: What about the Reversal [8] of the same molecule?
Answer: 100%

Question: What about the ED50 [9] of the same molecule?
Answer: 0.09 µmol/kg

Question: And the Max response [10]?
Answer: 54%

Question: What does the source list for `CC(C)N(C(=O)CN1C(=O)C(NC(=O)Nc2ccccc2)C(=O)N(c2ccccc2)c2ccccc21)c1ccc(F)cc1` (configuration not stated)?
Answer: IC50 [2]: 31.6 nM; IC50 [3]: 100 nM; GPGB tension [5]: 2.14 g; GPGB tension [6]: 0.34 g; Activity [7]: 53%; Reversal [8]: 116%; ED50 [9]: 0.2 µmol/kg; Max response [10]: 56%

Question: Which Activity [1] does the source give for `CCCCN(C(=O)CN1C(=O)C(NC(=O)Nc2ccccc2)C(=O)N(c2ccccc2)c2ccccc21)c1ccccc1` (configuration not stated) here?
Answer: 27%

Question: `O=C(O)CN(C(=O)CN1C(=O)C(NC(=O)Nc2ccccc2)C(=O)N(c2ccccc2)c2ccccc21)c1ccccc1` (configuration not stated) was tested. Which Activity [11] did it give?
Answer: inactive

Question: What about the pKB [4] of the same molecule?
Answer: 6.33

Question: For `CC(C)N(C(=O)CN1C(=O)C(NC(=O)Nc2ccccc2)C(=O)N(c2ccccc2)c2ccccc21)c1ccccc1` (configuration not stated), which GPGB tension [12] is on record?
Answer: 2.53 g

Question: And the GPGB tension [13]?
Answer: 0.43 g

Question: And the Activity [1]?
Answer: 86%

Question: And the Reversal [8]?
Answer: 117%

Question: What about the ED50 [9] of the same molecule?
Answer: 0.95 µmol/kg

Question: What about the Max response [10] of the same molecule?
Answer: 48%

Question: For `O=C(Nc1ccccc1)NC1C(=O)N(CC(=O)N(c2ccccc2)c2ccccc2)c2ccccc2N(c2ccccc2)C1=O` (configuration not stated), which Activity [1] is on record?
Answer: 43%

Question: How did the IC50 [2] turn out when `COc1ccc(N(C(=O)CN2C(=O)C(NC(=O)Nc3ccccc3)C(=O)N(c3ccccc3)c3ccccc32)C(C)C)cc1` (configuration not stated) was run?
Answer: 50.1 nM

Question: And the IC50 [3]?
Answer: 79.4 nM

Question: And the GPGB tension [12]?
Answer: 2.88 g

Question: And the GPGB tension [13]?
Answer: 0.2 g

Question: What about the Activity [7] of the same molecule?
Answer: 82%

Question: What about the Activity [1] of the same molecule?
Answer: 93%

Question: What about the Reversal [8] of the same molecule?
Answer: 107%

Question: What about the ED50 [9] of the same molecule?
Answer: 0.07 µmol/kg

Question: What about the Max response [10] of the same molecule?
Answer: 62%

Question: How did the Activity [11] turn out when `O=C(CN1C(=O)C(NC(=O)Nc2ccccc2)C(=O)N(c2ccccc2)c2ccccc21)Nc1ccccc1` (configuration not stated) was run?
Answer: inactive

Question: And the pKB [4]?
Answer: 6.33

Question: For `NCCN(C(=O)CN1C(=O)C(NC(=O)Nc2ccccc2)C(=O)N(c2ccccc2)c2ccccc21)c1ccccc1` (configuration not stated), which Activity [1] is on record?
Answer: 7%

Question: And the pKB [4]?
Answer: 5.88

Question: How did the Activity [1] turn out when `CCOC(=O)CN(C(=O)CN1C(=O)C(NC(=O)Nc2ccccc2)C(=O)N(c2ccccc2)c2ccccc21)c1ccccc1` (configuration not stated) was run?
Answer: 16%

Question: With `CSCC[C@H](NC(=O)[C@H](Cc1ccc(OS(=O)(=O)O)cc1)NC(=O)[C@@H](N)CC(=O)O)C(=O)NCC(=O)N[C@@H](Cc1c[nH]c2ccccc12)C(=O)N[C@@H](CCSC)C(=O)N[C@@H](CC(=O)O)C(=O)N[C@@H](Cc1ccccc1)C(N)=O` [SINCALIDE] as the molecule, how does the ED50 [9] read?
Answer: 0.03 µmol/kg

Question: What about the Max response [14] of the same molecule?
Answer: 96%

Question: With `O=C(Nc1ccccc1)NC1C(=O)N(CC(=O)N(c2ccccc2)C2CCCCC2)c2ccccc2N(c2ccccc2)C1=O` (configuration not stated) as the molecule, how does the Activity [1] read?
Answer: 26%

Question: `CN(C(=O)CN1C(=O)C(NC(=O)Nc2ccccc2)C(=O)N(c2ccccc2)c2ccccc21)c1ccccc1` (configuration not stated) was tested. Which Activity [11] did it give?
Answer: inactive

Question: And the pKB [4]?
Answer: 6.27

Question: For `O=C(Nc1ccccc1)NC1C(=O)N(CC(=O)N(CCNC(=O)OCc2ccccc2)c2ccccc2)c2ccccc2N(c2ccccc2)C1=O` (configuration not stated), which Activity [11] is on record?
Answer: inactive

Question: What does the source list for `CC(C)N(C(=O)CN1C(=O)C(NC(=O)Nc2ccccc2)C(=O)N(c2ccccc2)c2ccccc21)c1ccc(O)cc1` (configuration not stated)?
Answer: IC50 [2]: 15.8 nM; IC50 [3]: 39.8 nM; GPGB tension [12]: 2.25 g; GPGB tension [13]: 0 g; Activity [1]: 81%; Reversal [8]: 100%; ED50 [9]: 0.05 µmol/kg; Max response [10]: 74%

Question: How did the Activity [1] turn out when `CCN(CC)C(=O)CN1C(=O)C(NC(=O)Nc2ccccc2)C(=O)N(c2ccccc2)c2ccccc21` (configuration not stated) was run?
Answer: 38%
